In brackets after ≈: the same amount, converted by molar mass. Activity calls are given as the source filed them. The calls are words filed in the database; no cut-off is given here.
Legend:
[1] = target: T1, Sodium- and chloride-dependent GABA transporter 2 (Homo sapiens, UniProt Q9NSD5); assay: Inhibition of human GAT2 expresses in tsA201 cells assessed as reduction in [3H]GABA uptake after 3 mins by scintillation counting method; type: cell-based
T1 sequence (Q9NSD5 whole entry): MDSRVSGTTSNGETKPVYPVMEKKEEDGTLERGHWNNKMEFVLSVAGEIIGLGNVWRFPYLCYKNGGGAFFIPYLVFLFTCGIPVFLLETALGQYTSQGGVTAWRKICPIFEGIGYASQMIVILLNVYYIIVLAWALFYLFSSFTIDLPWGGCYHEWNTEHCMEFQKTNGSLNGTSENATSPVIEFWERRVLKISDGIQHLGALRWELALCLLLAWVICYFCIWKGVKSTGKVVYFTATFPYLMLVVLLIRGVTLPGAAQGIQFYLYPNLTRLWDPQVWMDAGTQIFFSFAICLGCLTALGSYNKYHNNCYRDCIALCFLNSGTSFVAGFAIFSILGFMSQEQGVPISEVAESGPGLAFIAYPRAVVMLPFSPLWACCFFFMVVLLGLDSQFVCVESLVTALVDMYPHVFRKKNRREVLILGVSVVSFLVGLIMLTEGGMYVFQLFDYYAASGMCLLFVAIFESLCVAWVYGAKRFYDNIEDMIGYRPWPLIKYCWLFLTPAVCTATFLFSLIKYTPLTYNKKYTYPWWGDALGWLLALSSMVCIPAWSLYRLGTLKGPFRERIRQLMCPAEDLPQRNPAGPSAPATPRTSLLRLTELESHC
Outline: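 Wild-type human GAT transiently expressed in tsA201 cells via pcDNA5/FRT and PolyFect. Uptake of 30 nM [3H]GABA was run for 3 min at 37 °C in HBSS/20 mM HEPES with 1 mM CaCl2 and 1 mM MgCl2, pH 7.4, across a range of test concentrations. Ice-cold washes were followed by scintillation counting. IC50 was obtained by sigmoidal variable-slope fitting, reported as mean pIC50 ± S.E.M.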

[2] = target: T2, GABA transporter 3 (Mus musculus, UniProt P31649); assay: Inhibition of mouse GAT2 expressed in HEK293 cells assessed as reduction in [3H]GABA uptake after 3 mins by scintillation counting method; type: cell-based
T2 sequence (P31649 whole entry): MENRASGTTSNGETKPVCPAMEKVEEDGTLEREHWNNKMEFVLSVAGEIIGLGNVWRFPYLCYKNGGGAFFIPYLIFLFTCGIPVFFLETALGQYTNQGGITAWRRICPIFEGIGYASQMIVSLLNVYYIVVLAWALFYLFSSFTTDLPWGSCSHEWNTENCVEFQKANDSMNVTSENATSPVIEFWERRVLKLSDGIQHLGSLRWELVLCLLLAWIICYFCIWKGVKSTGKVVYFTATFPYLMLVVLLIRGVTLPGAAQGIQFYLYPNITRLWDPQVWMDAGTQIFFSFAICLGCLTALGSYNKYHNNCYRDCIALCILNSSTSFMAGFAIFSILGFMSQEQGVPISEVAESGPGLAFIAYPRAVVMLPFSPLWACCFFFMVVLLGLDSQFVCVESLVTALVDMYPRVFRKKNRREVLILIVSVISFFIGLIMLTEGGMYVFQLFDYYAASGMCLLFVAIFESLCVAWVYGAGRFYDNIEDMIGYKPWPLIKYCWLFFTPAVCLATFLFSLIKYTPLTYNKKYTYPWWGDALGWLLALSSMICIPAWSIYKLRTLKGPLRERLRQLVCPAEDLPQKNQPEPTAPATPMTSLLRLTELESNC
Outline: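 HEK293 cells stably expressing mouse GAT2 were kept under blasticidin-S (5 µg/mL) selection. Ice-cold washes preceded scintillation counting. IC50 came from a variable-slope sigmoidal fit.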

[3] = target: Sodium- and chloride-dependent betaine transporter (Homo sapiens, UniProt P48065, Q299L); assay: Inhibition of human BGT1 Q299L mutant expressed in tsA201 cells assessed as reduction in [3H]GABA uptake after 3 mins by scintillation counting method; type: cell-based
Outline: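 Site-directed mutant transporters transiently transfected (PolyFect) into tsA201 cells, plated and used about 24 h later. Cells were washed with HBSS containing 20 mM HEPES, 1 mM CaCl2 and 1 mM MgCl2, pH 7.4. IC50 was taken from variable-slope sigmoidal fits. Triplicates, at least three independent experiments.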

[4] = target: 5-hydroxytryptamine receptor 2B (Homo sapiens) (UniProt P41595); assay: Displacement of [3H]LSD from human 5-HT2B receptor expressed in HEK cell membranes at 10 uM after 90 mins by scintillation counting method
[5] = target: T3, Sodium- and chloride-dependent betaine transporter (Homo sapiens, UniProt P48065); assay: Inhibition of human BGT1 expresses in tsA201 cells assessed as reduction in [3H]GABA uptake after 3 mins by scintillation counting method; type: cell-based
T3 sequence (P48065 whole entry): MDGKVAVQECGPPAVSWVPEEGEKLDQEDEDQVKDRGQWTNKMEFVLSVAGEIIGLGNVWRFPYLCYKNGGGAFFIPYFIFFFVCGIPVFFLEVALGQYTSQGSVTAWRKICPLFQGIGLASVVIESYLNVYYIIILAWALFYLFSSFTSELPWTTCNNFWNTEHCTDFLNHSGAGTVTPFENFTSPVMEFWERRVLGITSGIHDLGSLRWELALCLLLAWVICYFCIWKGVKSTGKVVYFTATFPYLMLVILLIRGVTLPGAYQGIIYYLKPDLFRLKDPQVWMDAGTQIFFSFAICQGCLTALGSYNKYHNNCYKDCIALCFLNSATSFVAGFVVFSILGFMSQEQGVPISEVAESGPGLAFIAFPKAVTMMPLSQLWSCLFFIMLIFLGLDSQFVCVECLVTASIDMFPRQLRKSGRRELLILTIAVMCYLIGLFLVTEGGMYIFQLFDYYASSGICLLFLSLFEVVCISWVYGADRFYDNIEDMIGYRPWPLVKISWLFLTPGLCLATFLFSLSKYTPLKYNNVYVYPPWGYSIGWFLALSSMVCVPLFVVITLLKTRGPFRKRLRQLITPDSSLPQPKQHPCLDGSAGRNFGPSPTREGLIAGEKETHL
Outline: (§1)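 tsA201 cells transiently transfected with wild-type or mutant human BGT1 (PolyFect) were plated about 24 h before assay. Three ice-cold washes followed, then scintillation counting.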

[6] = target: Sodium- and chloride-dependent betaine transporter (Homo sapiens, UniProt P48065, Y453S/Y454A); assay: Inhibition of human BGT1 Y453S/Y454A double mutant expressed in tsA201 cells assessed as reduction in [3H]GABA uptake after 3 mins by scintillation counting method; type: cell-based; outline: as §1
[7] = Solubility of compound in pH 7.4 phosphate buffer after 24 hrs by HPLC-UV method; type: physicochemical

Chain of Sodium- and chloride-dependent betaine transporter (Homo sapiens, UniProt P48065, Y453S/Y454A) (P48065 whole entry Y453S/Y454A): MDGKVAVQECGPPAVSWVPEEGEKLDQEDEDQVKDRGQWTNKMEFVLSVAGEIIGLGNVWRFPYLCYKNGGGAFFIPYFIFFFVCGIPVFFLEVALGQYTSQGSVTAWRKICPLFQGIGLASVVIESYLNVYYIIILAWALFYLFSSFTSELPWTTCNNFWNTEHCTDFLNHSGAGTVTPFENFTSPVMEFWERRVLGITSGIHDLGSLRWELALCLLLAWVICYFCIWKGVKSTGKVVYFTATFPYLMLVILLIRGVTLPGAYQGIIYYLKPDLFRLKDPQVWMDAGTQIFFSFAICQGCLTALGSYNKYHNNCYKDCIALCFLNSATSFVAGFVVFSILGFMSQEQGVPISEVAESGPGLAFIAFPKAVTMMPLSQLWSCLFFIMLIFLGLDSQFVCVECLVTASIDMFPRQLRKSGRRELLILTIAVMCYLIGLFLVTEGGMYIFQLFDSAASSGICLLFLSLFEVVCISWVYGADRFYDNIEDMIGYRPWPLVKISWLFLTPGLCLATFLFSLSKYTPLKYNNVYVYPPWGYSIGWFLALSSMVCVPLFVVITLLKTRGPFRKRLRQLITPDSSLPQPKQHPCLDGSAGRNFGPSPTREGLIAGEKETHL
Chain of Sodium- and chloride-dependent betaine transporter (Homo sapiens, UniProt P48065, Q299L) (P48065 whole entry Q299L): as the sequence (P48065 whole entry Y453S/Y454A) above, with Q299L, S453Y, A454Y counted along it
Chain of 5-hydroxytryptamine receptor 2B (Homo sapiens) (P41595 whole entry): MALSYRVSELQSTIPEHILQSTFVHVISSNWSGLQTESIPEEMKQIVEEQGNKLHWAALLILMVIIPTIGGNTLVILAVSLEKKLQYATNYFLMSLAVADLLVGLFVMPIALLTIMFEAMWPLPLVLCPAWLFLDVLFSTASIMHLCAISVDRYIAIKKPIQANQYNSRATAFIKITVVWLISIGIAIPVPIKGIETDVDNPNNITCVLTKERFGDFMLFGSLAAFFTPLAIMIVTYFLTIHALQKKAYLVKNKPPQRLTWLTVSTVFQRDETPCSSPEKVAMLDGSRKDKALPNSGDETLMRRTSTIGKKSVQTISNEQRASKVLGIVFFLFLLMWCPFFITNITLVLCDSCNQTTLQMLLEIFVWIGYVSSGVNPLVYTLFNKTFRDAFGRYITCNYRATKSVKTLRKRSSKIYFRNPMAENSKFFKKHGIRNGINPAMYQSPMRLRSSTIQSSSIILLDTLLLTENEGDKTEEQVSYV

Row | IC50 [1] [µM] | SMILES | IC50 ([1]; read-out: IC50) [µM] | IC50 [2] [µM] | IC50 [3] [µM] | inhibition [4] | IC50 ([5]; read-out: IC50) [µM] | IC50 ([5]; read-out: pIC50 (converted)) [µM] | IC50 ([6]; read-out: IC50) [µM] | IC50 ([6]; read-out: pIC50 (converted)) [µM] | solubility at 24 h [7] [µg/mL]
1 | – | O=C(NC1CCN(Cc2ccccc2)CC1)c1ccc(Cl)nc1Cl | 479 | > 400 | 8 | Active | 44 | 40.7 | 15 | 12.9 | 610 (≈ 1670 µM)
2 | > 100 | O=C(NC1CCN(Cc2ccccc2)CC1)c1ccc(Cl)cc1Cl | – | > 200 | 3 | Active | 18 | – | 6 | – | 40 (≈ 110 µM)
